Series [1] deals with Chinese patients with type 2 diabetes. Kind of series: Safety and tolerability. It counts as in vivo, human. The note with it: during the study. In outline: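 Adults aged 20–70 with T2D and BMI ≥ 23.0 kg/m2 received once-weekly SC test compound or placebo, followed by 4 weeks of follow-up. AEs were recorded on an electronic CRF with investigator-assessed relatedness. TEAEs were events arising or worsening after treatment start. Also collected: laboratory values, vital signs, ECG, injection-site reactions and hypoglycaemia (glucose ≤ 70.0 mg/dL, graded per International Hypoglycaemia Study Group). All enrolled patients were included.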

The nature of series [2]: Tirzepatide plasma pharmacokinetics after multiple SC doses. It counts as in vivo, human. To be noted: Chinese patients with T2D, QW SC 2.5–15.0 mg. In outline:
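Plasma test compound concentrations were measured after once-weekly SC doses escalated from 2.5 mg by 2.5 mg every 4 weeks, to 10.0 mg or 15.0 mg. Cmax, AUC, Tmax and T½ were derived. T½ was calculated over periods both shorter and longer than the resulting T½. Patients with ≥1 dose and evaluable data were analysed.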

Series [3] relates to Chinese patients with type 2 diabetes. Kind of series: Pharmacodynamics: change from baseline in HbA1c, FPG, 7-point SMBG, meal intake. It counts as in vivo, human. To be noted: both tirzepatide groups; not apparent in placebo.
Series [4] has the same test system. Kind of series: Immunogenicity: anti-drug antibodies. It counts as in vivo, human. In short, it runs like this:
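Randomised 5:1, double-blind, placebo-controlled. Test compound or placebo given once weekly SC, starting at 2.5 mg and rising 2.5 mg every 4 weeks to 10.0 or 15.0 mg. Frequency and percentage of patients with pre-existing and treatment-emergent ADAs were recorded. Treatment-induced meant a titer twofold/1-dilution above the minimum required dilution with no baseline ADA. Treatment-boosted meant a fourfold/2-dilution titer rise over a positive baseline.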

The conditions of series [5]: global and Japanese patient populations, single and multiple doses; cited from earlier work.
Where [6] appears, read: all 20 patients treated with tirzepatide, treatment-induced.

“Also recorded” adds a separate entry of the source.

As for `CC[C@H](C)[C@H](NC(=O)[C@H](CC(C)C)NC(=O)[C@H](Cc1c[nH]c2ccccc12)NC(=O)[C@H](CCC(N)=O)NC(=O)[C@@H](NC(=O)[C@H](Cc1ccccc1)NC(=O)[C@H](C)NC(=O)[C@H](CCCCNC(=O)COCCOCCNC(=O)COCCOCCNC(=O)CC[C@H](NC(=O)CCCCCCCCCCCCCCCCCCC(=O)O)C(=O)O)NC(=O)[C@H](CCC(N)=O)NC(=O)[C@H](C)NC(=O)[C@@H](NC(=O)[C@H](CCCCN)NC(=O)[C@H](CC(=O)O)NC(=O)[C@H](CC(C)C)NC(=O)C(C)(C)NC(=O)[C@@H](NC(=O)[C@H](CO)NC(=O)[C@H](Cc1ccc(O)cc1)NC(=O)[C@H](CC(=O)O)NC(=O)[C@H](CO)NC(=O)[C@@H](NC(=O)[C@H](Cc1ccccc1)NC(=O)[C@@H](NC(=O)CNC(=O)[C@H](CCC(=O)O)NC(=O)C(C)(C)NC(=O)[C@@H](N)Cc1ccc(O)cc1)[C@@H](C)O)[C@@H](C)O)[C@@H](C)CC)[C@@H](C)CC)C(C)C)C(=O)N[C@@H](C)C(=O)NCC(=O)NCC(=O)N1CCC[C@H]1C(=O)N[C@@H](CO)C(=O)N[C@@H](CO)C(=O)NCC(=O)N[C@@H](C)C(=O)N1CCC[C@H]1C(=O)N1CCC[C@H]1C(=O)N1CCC[C@H]1C(=O)N[C@@H](CO)C(N)=O` [Tirzepatide, tirzepatide], the “deaths or SAEs in patients receiving tirzepatide” value in series [1] (both tirzepatide groups) is “no serious adverse events reported; also recorded: No deaths or SAEs occurred”. In series [1], the “changes in vital signs measurements” value is listed as “No clinically meaningful changes”. For the same compound, in series [2], the “T½, range of values across weeks and cohorts” value fell in the range of 124 to 145 h. Besides, the “meal intake between baseline and end of study” value in series [3] was “trend towards a decrease”. Moreover, the entries for the “ADA-positive patients post-baseline, number” value in series [4] (2.5–10.0 mg group), in series [4] (2.5–15.0 mg group) and in series [4] (setting [6]) were “five”, “three” and “Eight”, respectively. The “ADA-positive patients post-baseline, percentage” value in series [4] (setting [6]) came out at 40%. Besides, the ADAs at baseline result in series [4] (baseline) is “No ADAs were detected”. Further, the “impact of ADA-positive status on safety, PK and PD” value in series [4] (in vivo) is given as “no apparent impact”. Also, the “median Tmax range” value in series [5] was 24 to 48 h.

Source of the values: article PMC10329955 (Advances in Therapy, 2023).
